Results on 20 compounds are retold here after PubChem BioAssay.

Unmarked numbers belong to inactive results. Results filed as inconclusive are left out. Active and inactive are the calls of the source.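 Rule for the calls, unless noted: active = RAM network inhibition above 8.4% in each of two replicates, 3 SD over the compound average; inconclusive = above 8.4% inhibition in only one replicate; inactive = 8.4% inhibition or less in each replicate.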

Test [1] can be described thus: S. cerevisiae growth inhibition in permissive medium (OD615), pilot counter-assay for S. cerevisiae lifespan shortening project, permissive growth control (AID 705;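 active = growth inhibition above 25% in both replicates, a cutoff set 3 SD above the mean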). Particulars: OD615, 24 h, at 10 µM, active compounds read high. In a few lines:
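Timing: 24 h exposure, 30 °C / Material: Saccharomyces cerevisiae strain carrying genetically modified DeaD replicative-lifespan system / Signal: OD at 615 nm / Compound: 10 µM single dose, 0.25% DMSO / Medium: SC raffinose/galactose permissive medium / Evaluation: reduction in yeast growth (OD615)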

Test [2] can be described thus: S. cerevisiae growth inhibition in restrictive medium, OD615, pilot screen, restrictive growth control, yeast lifespan reduction project (AID 706;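 active = growth inhibition above a set limit, 3 SD over mean compound inhibition, in both replicates, cut at about 43% in these data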;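 note: modified DeaD lifespan yeast strain shifted to restrictive glucose medium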). Particulars: OD615, 48 h, at 10 µM, active compounds read high. In a few lines: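 System: Engineered S. cerevisiae DeaD strain | Detection: OD615 | Buffer or medium: CSMM-D glucose medium | Doses: 10 µM compound, 0.25% DMSO | Timing: 4 h pre-growth plus 48 h compound exposure, 30 °C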

Test [3] can be described thus: doxorubicin toxicity protection in MRP-1 cells – H69AR cells, CellTiter-Glo, duplicate, MRP-1 activator project, pilot screen (AID 807;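 active = viability increase at or above a cutoff of the median across tested compounds plus 3 SD, cut at about 8.5% in these data, passing the limit was not always enough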;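 note: compound pretreatment 18-22 h then 72 h combined with doxorubicin; 0% = doxorubicin alone and 100% = vehicle without doxorubicin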). Particulars: H69AR viability with doxorubicin, CellTiter-Glo luminescence; at 10 µM; active compounds read high.
Test [4] is described as follows: viability of PTEN-null HCT116 cells – cell-based, HCT116 clonal line, CellTiter-Glo, pilot screen (AID 824;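 active = viability at or below 27.92% in each of two runs, the all-compound median minus 4 SD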;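 note: 0% = 20 µM Hyamine control and 100% = vehicle cell control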). To be noted: HCT116 PTEN-deleted viability, 60 h, at 10 µM, active compounds read low.
The nature of test [5]: RAM pathway blockade in budding yeast – dse1pr::URA3 reporter, 5-FOA selection, pilot screen (AID 869;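 active = inhibition over a set limit, the all-compound mean plus 3 SD, in both replicate runs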;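 note: 0% = DMSO wells with no growth and 100% = 10 µM 1-NA-PP1 with full growth; RAM network block rescues cells from 5-FOA so hits raise OD615 growth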). To be noted: S. cerevisiae dse1pr::URA3 5-FOA growth, OD615, 2 d; at 10 µM; active compounds read high; strain carries analog-sensitive mutant Cbk1 kinase.
Test [6] in a line: RAM signaling pathway blockade in yeast – S. cerevisiae, Pdr1DBD-CYC8 efflux-inhibited sensitized strain, primary screen (AID 1298).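 Note: 0% = DMSO untreated cells without growth and 100% = 10 µM 1-NA-PP1 full growth; higher means more yeast growth rescued from 5-FOA killing.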 To be noted: S. cerevisiae cbk1-as DSE1-URA3 strain, 5-FOA growth OD615, 2 d; at 50 µM; active compounds read high.

Turning to `COc1cc(S(=O)(=O)N2CCCCCC2)c(OC)cc1Br`, the growth inhibition in test [1] was 0.23%; in test [2] it was -10.7%. Further, the viability increase in test [3] was -0.06%. In addition, the viability in test [4] is 77.4%. Also, the inhibition in test [5] is -0.43%. Moreover, in test [6], the RAM network inhibition was 5.23%.

For `CCCCN1C(=O)C(O)(CC(=O)c2ccco2)c2cc(Br)ccc21` (stereo not given), the values for the growth inhibition in test [1] and in test [2] were 2.79% and 2.35%, respectively. Besides, the viability increase in test [3] was -6.26%. In addition, the viability in test [4] is 11.5% (active). Further, the inhibition in test [5] was -0.765%. Further, the RAM network inhibition in test [6] was -1.34%.

On to `CCCOc1ccc(/C(O)=C2/C(=O)C(=O)N(CCN(C)C)C2c2ccco2)cc1` (stereo not given), for which the growth inhibition in test [1] is -0.855%; in test [2] it was 13.9%. In addition, the viability increase in test [3] was -4.27%. Besides, the viability in test [4] is 99.6%. The inhibition in test [5] was -0.28%. Moreover, the RAM network inhibition in test [6] was -1.54%.

Consider `Cc1ccc(N(CC(=O)NC2CC3CCC2C3)S(C)(=O)=O)cc1C` (stereo not given), for which the growth inhibition in test [1] was -2.18%; in test [2], -4.39%. For the same compound, the viability increase in test [3] was -2.03%. Also, the viability in test [4] is 96.8%. Further, the inhibition in test [5] was 1.26%. Also, in test [6], the RAM network inhibition is 5.17%.

Regarding `Cc1onc(-c2ccccc2)c1C(=O)Nc1ccc2c(C)cc(=O)oc2c1`, the growth inhibition was -3.97% in test [1] and -0.655% in test [2]. Further, the viability increase in test [3] is -2.9%. Also, the viability in test [4] was 103%. The inhibition in test [5] is 3.31%. Also, the RAM network inhibition in test [6] is 2.2%.

Take `CCc1cc(=O)oc2cc(OCC(=O)OC)c(Cl)cc12`: the growth inhibition in test [1] is -4.85%; in test [2], 1.34%. Moreover, the viability increase in test [3] is -2.39%. The viability in test [4] is 101%. Moreover, the inhibition in test [5] is 0.695%. In addition, the RAM network inhibition in test [6] was 4.51%.

On to `Cc1ccc(Cl)cc1N(CC(=O)N1CCCCCC1)S(C)(=O)=O`, for which the figures for the growth inhibition in test [1] and in test [2] were -9.3% and 10.7%, respectively. In addition, in test [3], the viability increase is -3.63%. Further, the viability in test [4] was 93.4%. The inhibition in test [5] is 0.635%. Moreover, in test [6], the RAM network inhibition was 1.37%.

Take `COc1ccc(OC)c2c(C)cc(N3CCCN(C)CC3)nc12`: the values for the growth inhibition in test [1] and in test [2] were 3.26% and -3.9%, respectively. The viability increase in test [3] is -4.81%. Moreover, the viability in test [4] is 85.9%. The inhibition in test [5] was 0.015%. In addition, the RAM network inhibition in test [6] was 0%.

Consider `CCCC(=O)c1cc(F)c(N2CCN(CCC#N)CC2)cc1C`, for which the results for the growth inhibition in test [1] and in test [2] were -9.06% and -15.5%, respectively. The viability increase in test [3] is -0.66%. The viability in test [4] is 93.6%. For the same compound, the inhibition in test [5] is 2.97%. Moreover, in test [6], the RAM network inhibition was 3.23%.

On to `CCn1c(=O)c2c3c(sc2n2c(SCc4ccc(F)cc4)nnc12)CCCC3`, for which the growth inhibition in test [1] is -17.7%; in test [2] it was -16.7%. Further, the viability increase in test [3] is -7.59%. Besides, the viability in test [4] is 25.7% (active). In test [5], the inhibition is 2.28%. For the same compound, the RAM network inhibition in test [6] is 3.4%.

Regarding `COc1ccc(N(CC(=O)NCc2ccco2)S(C)(=O)=O)cc1Cl`, the figures for the growth inhibition in test [1] and in test [2] were -14.3% and -4.89%, respectively. The viability increase in test [3] is -3.2%. In addition, the viability in test [4] is 91.7%. Also, the inhibition in test [5] is 2.38%. Further, the RAM network inhibition in test [6] was 6.11%.

Regarding `O=C1C2C3C=CC(C3)C2C(=O)N1CCN1CCN(S(=O)(=O)c2ccc3ccccc3c2)CC1` (stereo not given), the growth inhibition was -8.82% in test [1] and 0.84% in test [2]. Also, the viability increase in test [3] is -5.03%. The viability in test [4] was 83.5%. The inhibition in test [5] was 1.27%. For the same compound, in test [6], the RAM network inhibition was 3.68%.

For the compound `CCOC(=O)N1CCN(S(=O)(=O)c2cc(Br)cc3c2N(C(=O)C2CC2)CC3)CC1`, the results for the growth inhibition in test [1] and in test [2] were -3.63% and 7.68%, respectively. In addition, the viability increase in test [3] was -1.65%. Further, in test [4], the viability was 99.5%. The inhibition in test [5] was 0.715%. In test [6], the RAM network inhibition is 5.87%.

In the case of `O=C1CC(c2ccccc2)c2cc(O)ccc2O1` (stereo not given), the growth inhibition is -23.7% in test [1] and -23% in test [2]. In test [3], the viability increase is 3.84%. The viability in test [4] was 69.2%. Also, the inhibition in test [5] is 1.45%. Further, the RAM network inhibition in test [6] is 2.58%.

As to `COc1cc(C(C)=O)ccc1OC(=O)C(C)N1C(=O)c2ccccc2C1=O` (stereo not given), the growth inhibition is -17.5% in test [1] and -5.68% in test [2]. Also, the viability increase in test [3] was -2.73%. Moreover, the viability in test [4] was 93.9%. Moreover, in test [5], the inhibition was 1.02%. Besides, the RAM network inhibition in test [6] is 3.8%.

Consider `COc1ccccc1C(=O)Nc1ccc2c(c1)OCO2`, for which the growth inhibition in test [1] is 4.22%; in test [2], -12.9%. Also, the viability increase in test [3] is -3.95%. Also, the viability in test [4] is 89.2%. Besides, the inhibition in test [5] was 2.47%. Besides, in test [6], the RAM network inhibition is -1.49%.

`CCc1nnc2n1N=C(c1ccc(-c3cc(Cl)ccc3Cl)o1)CS2`: the growth inhibition is 9.53% in test [1] and 26.5% in test [2]. Moreover, the viability increase in test [3] was -7.22%. Also, the viability in test [4] was 22.4% (active). Moreover, the inhibition in test [5] was 2.5%. Moreover, in test [6], the RAM network inhibition is 5.16%.

With `O=C(c1ccco1)c1n[nH]nc1-c1ccccc1`, the growth inhibition in test [1] was -19.6%; in test [2], -5.81%. In test [3], the viability increase was -3.17%. The viability in test [4] is 102%. In addition, in test [5], the inhibition was 1.16%. In addition, the RAM network inhibition in test [6] is 1.94%.

Take `O=C(NC1(C(F)(F)F)Oc2ccccc2O1)N1CCCC1`: the growth inhibition was -3.63% in test [1] and -7.95% in test [2]. Moreover, in test [3], the viability increase is -6.12%. The viability in test [4] was 81.3%. Besides, the inhibition in test [5] is 0.56%. Moreover, the RAM network inhibition in test [6] was 1.58%.

In the case of `COC(=O)C(C)Sc1nnc(-c2ccncc2)o1` (stereo not given), the values for the growth inhibition in test [1] and in test [2] were -6.28% and -8.81%, respectively. Besides, the viability increase in test [3] is -0.71%. Besides, in test [4], the viability is 99.4%. Besides, the inhibition in test [5] is 1.64%. Moreover, the RAM network inhibition in test [6] was 0.1%.
